# Source: PubChem BioAssay
# KCNK3 block – human KCNK3 channel inhibition, primary screen; CHO-KCNK3 thallium flux, FluxOR fluorescence; active compounds read low; B-score at 10 µM; 340,000 compounds, 0.84% hits; AID 602410;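 active = B-score under library mean minus 4 SD, starting fluorescence ratio at most library mean plus 5 SD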;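 note: more negative B-score means stronger inhibition of thallium flux through KCNK3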
# KCNK9 inh – human KCNK9 channel inhibition | 310,000 compounds, 1.2% hits | Q9NPC2 | B-score at 10 µM | HEK293 KCNK9, FluxOR thallium flux fluorescence; active compounds read low;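 active = ratio B-score over 3 SD below the library mean, with starting fluorescence within 5 SD of its mean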;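 note: negative B-score means less thallium flux so channel inhibition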
# hERG protect – compounds protecting human hERG from proarrhythmic drug block | Q12809 | CHO-hERG, FluxOR thallium flux, dofetilide IC70 present | activation (rescue from dofetilide block), less the hit threshold, % at 10 µM | 310,000 compounds, 0.51% hits | AID 1511;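 active = activation above the mean of controls blocked by dofetilide plus 5 SD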;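 note: thallium influx through hERG after potassium depolarization seen as dye fluorescence rise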
# Target sequence (Q12809 whole entry, looked up): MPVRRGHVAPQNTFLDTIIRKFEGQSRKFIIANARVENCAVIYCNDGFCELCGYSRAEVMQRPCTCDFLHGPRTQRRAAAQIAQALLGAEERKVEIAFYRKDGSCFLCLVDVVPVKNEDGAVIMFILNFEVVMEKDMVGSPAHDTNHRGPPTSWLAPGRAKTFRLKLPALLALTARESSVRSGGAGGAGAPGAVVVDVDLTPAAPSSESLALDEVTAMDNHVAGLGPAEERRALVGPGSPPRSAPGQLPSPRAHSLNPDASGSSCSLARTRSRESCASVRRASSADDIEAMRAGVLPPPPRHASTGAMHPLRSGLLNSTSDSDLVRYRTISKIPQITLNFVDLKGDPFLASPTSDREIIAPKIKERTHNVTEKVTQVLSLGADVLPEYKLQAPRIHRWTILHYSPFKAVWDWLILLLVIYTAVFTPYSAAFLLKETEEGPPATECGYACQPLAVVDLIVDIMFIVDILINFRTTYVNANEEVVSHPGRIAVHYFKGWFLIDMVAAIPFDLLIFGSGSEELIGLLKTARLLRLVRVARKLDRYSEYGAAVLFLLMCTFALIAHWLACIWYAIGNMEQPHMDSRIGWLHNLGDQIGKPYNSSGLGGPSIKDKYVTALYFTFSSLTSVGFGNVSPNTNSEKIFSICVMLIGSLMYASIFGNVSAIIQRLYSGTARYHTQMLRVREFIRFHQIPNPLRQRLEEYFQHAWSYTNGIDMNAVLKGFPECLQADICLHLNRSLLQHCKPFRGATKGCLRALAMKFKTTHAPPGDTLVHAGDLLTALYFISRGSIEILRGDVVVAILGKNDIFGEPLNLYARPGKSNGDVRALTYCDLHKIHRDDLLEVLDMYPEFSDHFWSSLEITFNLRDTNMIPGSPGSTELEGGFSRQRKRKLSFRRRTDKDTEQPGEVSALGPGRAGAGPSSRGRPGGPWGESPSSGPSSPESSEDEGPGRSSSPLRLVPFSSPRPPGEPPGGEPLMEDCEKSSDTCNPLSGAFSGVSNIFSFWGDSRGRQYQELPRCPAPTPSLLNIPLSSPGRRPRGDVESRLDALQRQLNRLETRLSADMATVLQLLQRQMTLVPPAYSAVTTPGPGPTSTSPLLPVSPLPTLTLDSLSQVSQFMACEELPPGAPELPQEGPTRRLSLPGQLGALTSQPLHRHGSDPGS
# KCNQ1 block – blocks the human KCNQ1 potassium channel; B-score at 10 µM; P51787; 310,000 compounds, 1.3% hits; AID 2642; CHO-K1 KCNQ1, FluxOR thallium flux fluorescence; active compounds read high;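 active = compounds whose thallium flux B-score, printed positive for inhibition, exceeds three library SD while starting fluorescence stays within three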;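 note: channel opened by potassium depolarization with thallium stimulus after 20 min compound exposure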
# KCNQ1 act – potentiates or activates the human KCNQ1 potassium channel; 310,000 compounds, 0.35% hits; B-score at 10 µM; CHO-K1 KCNQ1, thallium flux FluxOR fluorescence; active compounds read high; P51787;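 active = fluorescence ratio B-score, a plate-corrected score, at least three library SD, with initial intensity B-score within 5 SD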
#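 Test system: CHO-K1 cells stably expressing KCNQ1 / Medium: assay buffer / Also added: depolarizing K+/Tl+ stimulus, K2SO4 and Tl2SO4 each 12.5 mM in 5x stock / Incubation: 90 min dye loading and 20 min compound exposure, both at room temperature / Signal: thallium influx via FluxOR fluorescence, kinetic imaging / Evaluation: B score of baseline-normalized fluorescence ratio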
# KCNQ1 block val – human KCNQ1 channel inhibition, validation assay | shares compounds with KCNQ1 block | KCNQ1 cell line, FluxOR thallium flux fluorescence | inhibition, % at 10 µM | 1,600 compounds, 93% hits;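 active = primary screen active, with duplicate mean exceeding buffer control mean plus 3 SD of buffer wells, cut at about 28% in these data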;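 note: 0% = buffer control ratio and 100% = XE991 inhibitor control ratio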
# CHO KCNQ1 ctr – activity in parental CHO cells lacking KCNQ1 | shares compounds with KCNQ1 block | parental CHO-K1, FluxOR thallium flux fluorescence ratio; active compounds read low; zero means no signal rise above baseline | fluorescence ratio (Tl flux) at 10 µM | 1,600 compounds, 21% hits;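 active = mean of duplicate thallium-flux fluorescence ratios in parental host cells more than 5 SD below the buffer control mean, cut at about 0.38 in these data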;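 note: ratio is peak minus minimum fluorescence divided by baseline fluorescence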
# KCNQ1 ephys val – blocks human KCNQ1 current in automated patch clamp | shares compounds with KCNQ1 block | KCNQ1-CHO cells | calls only at 10 µM | 490 compounds, 20% hits;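 active = KCNQ1 current drop exceeding 3 SD of negative control wells, seen in both duplicate runs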;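 note: steady state current during a 2 s step from -80 to +40 mV; negative values mean current inhibition and positive values mean potentiation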
# KCNQ2 inh – KCNQ1 inhibitor that also blocks rat KCNQ2 channel; shares compounds with KCNQ1 block; KCNQ2 cells, FluxOR thallium flux fluorescence; inhibition, % at 10 µM; 1,600 compounds, 71% hits; AID 651746;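 active = mean percent inhibition of the KCNQ2 thallium signal more than 5 SD above the buffer-only control wells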;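 note: KCNQ2 expressed in CHO cells; 0% = buffer control wells and 100% = XE-991 inhibitor control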
# KCNQ1 KCNE1 spec – human KCNQ1/KCNE1 inhibition in KCNQ1 specificity screen. shares compounds with KCNQ1 block. inhibition, % at 10 µM. 1,600 compounds, 77% hits. KCNQ1/KCNE1 cells, FluxOR thallium flux fluorescence;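 active = mean percent inhibition of duplicate wells above the buffer-only control mean plus 3 SD of those controls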;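 note: 0% = buffer only wells and 100% = XE-991 inhibitor control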
# * hit, by the source's call; i = inactive; x = no result given; + = active, no number. Shown are actives, neighbours in structure and some others; about 3.1% of the full set was active somewhere.
SMILES,KCNK3 block,KCNK9 inh,hERG protect,KCNQ1 block,KCNQ1 act,KCNQ1 block val,CHO KCNQ1 ctr,KCNQ2 inh,KCNQ1 KCNE1 spec,others
O=C(CSc1ccc2ccccc2c1)Nc1ccncc1,i,i,-9.9,7*,i,90.5*,0.537,75.3%*,i,KCNQ1 ephys val=i
COc1ccccc1C(=O)Nc1nc(C)cc(C)n1,i,i,-1.9,i,i,x,x,x,x,
O=C1c2cccc3c(O)ccc(c23)C(=O)N1Cc1ccco1,i,i,-56.4,22*,i,+,0.0105*,i,i,
CCOC(=O)C1CCN(c2c(C(=O)c3ccccc3)cnc3ccc(Cl)cc23)CC1,i,i,-10.7,6*,i,154.5*,0.408,134.0%*,91.5%*,KCNQ1 ephys val=i
CCOC(=O)c1c(C)[nH]c(C)c1C(=O)CSc1nc2ccccc2c(=O)n1-c1ccc(C)cc1,i,i,-7.6,6*,i,58.0*,0.495,i,58.5%*,
Cc1cccc(C)c1NC(=O)CNC(=O)c1ccc(NS(=O)(=O)c2ccc3[nH]c(=O)[nH]c3c2)cc1,i,i,-12.3,i,i,x,x,x,x,
Clc1ccc2nc3c4ccccc4cnn3c2c1,i,i,-6.0,i,i,x,x,x,x,
O=C(NCC1(c2ccccc2)CCCC1)C1(c2ccccc2)CCCC1,i,i,-5.5,6*,i,112.5*,0.407,107.7%*,151.5%*,KCNQ1 ephys val=i
O=C(c1cnn2c(-c3ccccc3)cc(-c3ccccc3)nc12)N1CCN(Cc2ccccc2)CC1,i,i,-12.6,7*,i,129.5*,0.311*,153.7%*,+,
CC[C@@]1(O)C(=O)OCc2c1cc1n(c2=O)Cc2cc3c(CN(C)C)c(O)ccc3nc2-1,i,i,-48.6,32*,i,+,0.017*,i,i,
CCOC(=O)c1csc(NC(=O)c2ccc3c(c2)OCCO3)n1,i,i,-6.4,i,i,x,x,x,x,
O=C(c1ccc2c(c1)OCO2)N(Cc1ccco1)C1(C(=O)NC2CCCCC2)CCCCC1,i,i,-9.9,6*,i,80.0*,0.364*,88.7%*,77.5%*,
O=C(C/C=N/OCc1ccc(Cl)cc1Cl)c1ccccc1,i,i,-19.3,i,i,x,x,x,x,
O=C1C(Cl)=C(N2CCCCCC2)C(=O)N1c1ccc(Br)cc1,i,i,-8.9,6*,i,85.0*,0.4,101.3%*,100.5%*,
CN(C)c1ccc(N=C/C=C2\N(C)c3ccccc3C2(C)C)cc1,i,i,-16.5,14*,i,0.0,0.535,i,i,
CCc1c(C)nc2nc(SCc3ccccc3Cl)[nH]n2c1=O,i,i,-11.7,9*,i,85.0*,0.483,68.7%*,34.0%*,
C=CCn1c(SCc2c(C)noc2C)nc2sc3c(c2c1=O)CCCC3,i,i,-10.4,7*,i,80.5*,0.392,90.3%*,146.0%*,
CCOC(=O)C1(CC2CC2)CCN(Cc2cnc(-c3ccccc3C)nc2)CC1,i,i,-1.8,7*,i,0.0,0.452,78.3%*,i,
